ChEMBL document CHEMBL4837218, “Synthesis and in vitro antitumour activity of 4(R)-methyl-3-O-phosphonomethyl-α-l-threose nucleosides” (Eur J Med Chem, 2021)
Activity calls are given as the source filed them. The rule behind the calls is not given here.

What was measured:
MCF7 [1] = assay: Induction of G2/M phase cell cycle arrest in human MCF7 cells assessed as downregulation of p-cdc2 protein expression at 4 uM measured after 48 hrs in presence of cdc25c inhibitor, NSC663284 by western blot analysis; type: functional, cell-based
Outline: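 Four groups (untreated, test compound, 0.3 NSC663284, combination) treated 48 h before protein extraction. Lysates resolved by SDS-PAGE (5–15%) and blotted to nitrocellulose. Blocked 2 h in 5% milk/PBS-0.1% Tween 20, primary antibody overnight at 4 °C, biotinylated secondary 1 h. Detected on X-ray film and quantified by densitometry.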

MCF7 [2] = assay: Induction of DNA damage in human MCF7 cells assessed as increase in Chk2 protein expression at 1 to 4 uM measured after 48 hrs by western blot analysis; type: functional, cell-based; conditions: dose 1-4 µM
Outline: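 Cells exposed to graded concentrations for 48 h, then proteins extracted. Run on SDS-PAGE (5–15% gels) and transferred to nitrocellulose. Blocked 2 h in 5% nonfat milk in PBS/0.1% Tween 20, primary antibody overnight at 4 °C, biotin-conjugated secondary 1 h. Visualized on X-ray film with densitometric quantitation; three independent experiments.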

ECa-109 cell line = assay: Antiproliferative activity against human ECa-109 cells assessed as cell growth inhibition measured after 72 hrs by MTT assay; type: functional, cell-based; conditions: ECa-109, 72 h
Outline: (§1)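 Cells seeded at 3000 exponentially growing cells/well and incubated 12 h at 37 °C. Medium then replaced with fresh medium containing graded compound concentrations for 72 h; 5-FU positive control. MTT (5 mg/mL solution) added for 4 h, formazan dissolved in DMSO, absorbance read at 570 nm (reference 630 nm). Relative percentage inhibition of viable cells calculated; IC50 reported as mean ± standard deviation.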

MCF7 [3] = assay: Induction of mitochondrial membrane potential loss in human MCF7 cells assessed as green fluorescence intensity at 4 uM measured after 48 hrs by JC1 staining-based flow cytometry analysis (reference value: 8.1 %); type: functional
MDA-MB-231 [4] = assay: Induction of mitochondrial membrane potential loss in human MDA-MB-231 cells assessed as green fluorescence intensity at 9 uM measured after 48 hrs by JC1 staining-based flow cytometry analysis (reference value: 0.8%); type: functional
MCF7 [5] = assay: Inhibition of PI3K/AKT signalling pathway in human MCF7 cells assessed as downregulation of AKT phosphorylation at Ser473 residue at 1 to 4 uM measured after 48 hrs by Western blot analysis; type: cell-based; conditions: dose 1-4 µM
Outline: (§2)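 After 48 h exposure to compound at several concentrations, cells collected and proteins extracted. SDS-PAGE on 5–15% gels, transfer to nitrocellulose, blocking 2 h in 5% nonfat milk in PBS/0.1% Tween 20, primary antibodies overnight at 4 °C, biotin-conjugated secondary 1 h. Detection on X-ray film; band densitometry.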

MDA-MB-231 [6] = assay: Induction of apoptosis in human MDA-MB-231 cells assessed as early apoptotic cells at 6 uM measured after 48 hrs by Annexin V-FITC/propidium iodide staining based flow cytometric analysis (reference value: 1%); type: functional
MDA-MB-231 [7] = assay: Induction of apoptosis in human MDA-MB-231 cells assessed as increase in cleaved caspase 3 protein expression at 9 uM measured after 48 hrs in presence of cdc25c inhibitor, NSC663284 by western blot analysis; type: functional, cell-based
Outline: (§3)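 Four arms per cell line: untreated, test compound, 0.3 µM NSC663284 alone, and combination. Proteins harvested after 48 h and resolved by SDS-PAGE on 5–15% gels, transferred to nitrocellulose. Blocked 2 h in milk/PBS-Tween, primary antibodies overnight at 4 °C, biotin-conjugated secondary. Read on X-ray film with densitometry.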

MCF7 [8] = assay: Induction of apoptosis in human MCF7 cells assessed as late apoptotic cells at 1 uM measured after 48 hrs by Annexin V-FITC/propidium iodide staining based flow cytometric analysis (reference value: 0.6 %); type: functional
MCF7 [9] = assay: Cell cycle arrest in human MCF7 cells assessed as accumulation at G2/M phase at 4 uM measured after 48 hrs by propidium iodide staining based flow cytometry (reference value: 0.01 %); type: functional
MDA-MB-231 [10] = assay: Cell cycle arrest in human MDA-MB-231 cells assessed as accumulation at G1 phase at 3 uM measured after 48 hrs by propidium iodide staining based flow cytometry (reference value: 46.28%); type: functional
MDA-MB-231 [11] = assay: Induction of apoptosis in human MDA-MB-231 cells assessed as early apoptotic cells at 3 uM measured after 48 hrs by Annexin V-FITC/propidium iodide staining based flow cytometric analysis (reference value: 1%); type: functional
MDA-MB-231 [12] = assay: Antiproliferative activity against human MDA-MB-231 cells assessed as reduction in cell viability at 0.03 to 16 uM measured after 24 to 72 hrs by MTT assay; type: functional, cell-based; conditions: dose 0.03-16 µM, time 24-72 hrs
Outline: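 MTT viability time course on the breast cancer cells with increasing compound concentrations for 24, 48 and 72 h. Cells seeded at 3000/well and allowed 12 h before treatment. MTT (5 mg/mL solution) applied for 4 h, crystals dissolved in DMSO, absorbance read at 570/630 nm. Viability expressed relative to untreated cells.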

MDA-MB-231 [13] = assay: Induction of apoptosis in human MDA-MB-231 cells assessed as increase in cleaved caspase 3 protein expression at 3 to 9 uM measured after 48 hrs by western blot analysis; type: functional, cell-based; conditions: dose 3-9 µM
Outline: (§4)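 MCF-7 and MDA-MB-231 breast cancer cells treated 48 h with a concentration series, then lysed for protein. SDS-PAGE on 5–15% gels, transfer to nitrocellulose. Blocked 2 h in 5% nonfat milk/PBS-0.1% Tween 20, primary antibodies overnight at 4 °C, biotin-conjugated secondary 1 h. X-ray film detection with densitometric quantification.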

MDA-MB-231 [14] = assay: Inhibition of PI3K/AKT signalling pathway in human MDA-MB-231 cells assessed as downregulation of AKT phosphorylation at Ser473 residue at 3 to 9 uM measured after 48 hrs by Western blot analysis; type: cell-based; conditions: dose 3-9 µM; outline: as §2
MCF7 [15] = assay: Induction of apoptosis in human MCF7 cells assessed as increase in Noxa protein expression at 1 to 4 uM measured after 48 hrs by western blot analysis; type: functional, cell-based; conditions: dose 1-4 µM; outline: as §4
MDA-MB-231 [16] = assay: Induction of apoptosis in human MDA-MB-231 cells assessed as decrease in Mcl-1 protein expression at 3 to 9 uM measured after 48 hrs by western blot analysis; type: functional, cell-based; conditions: dose 3-9 µM; outline: as §4
MDA-MB-231 [17] = assay: Induction of apoptosis in human MDA-MB-231 cells assessed as increase in cleaved caspase 7 protein expression at 3 to 9 uM measured after 48 hrs by western blot analysis; type: functional, cell-based; conditions: dose 3-9 µM; outline: as §4
MDA-MB-231 [18] = assay: Induction of apoptosis in human MDA-MB-231 cells assessed as late apoptotic cells at 9 uM measured after 48 hrs by Annexin V-FITC/propidium iodide staining based flow cytometric analysis (reference value: 0.3 %); type: functional
MDA-MB-231 [19] = assay: Induction of apoptosis in human MDA-MB-231 cells assessed as increase in cleaved caspase 9 protein expression at 9 uM measured after 48 hrs in presence of cdc25c inhibitor, NSC663284 by western blot analysis; type: functional, cell-based; outline: as §3
HeLa = assay: Anticancer activity against human HeLa cells assessed as inhibition of cell growth measured after 72 hrs by MTT assay; type: functional, cell-based; outline: as §1
MDA-MB-231 [20] = assay: Induction of apoptosis in human MDA-MB-231 cells assessed as early apoptotic cells at 9 uM measured after 48 hrs by Annexin V-FITC/propidium iodide staining based flow cytometric analysis (reference value: 1%); type: functional

C[C@H]1O[C@@H](n2cnc3c(N)nc(F)nc32)[C@H](O)[C@H]1OCP(=O)([O-])[O-].[Na+].[Na+]
Activity (MCF7 [1]): inactive | Activity (MCF7 [2]): Active | IC50 (ECa-109 cell line): 2.57 µM | Activity (MCF7 [3]): 58.1% | Activity (MDA-MB-231 [4]): 63% | inhibition (MCF7 [5]): Active | Activity (MDA-MB-231 [6]): 19.1% | Activity (MDA-MB-231 [7]): inactive | Activity (MCF7 [8]): 4.6% | Activity (MCF7 [9]): 26.15% | Activity (MDA-MB-231 [10]): 44.13% | Activity (MDA-MB-231 [11]): 14.5% | Activity (MDA-MB-231 [12]): Active | Activity (MDA-MB-231 [13]): Active | inhibition (MDA-MB-231 [14]): Active | Activity (MCF7 [15]): Active | Activity (MDA-MB-231 [16]): Active | Activity (MDA-MB-231 [17]): Active | Activity (MDA-MB-231 [18]): 16% | Activity (MDA-MB-231 [19]): inactive | IC50 (HeLa): 6.2 µM | Activity (MDA-MB-231 [20]): 24.8%
